From ChEMBL document CHEMBL3877263, “Synthesis and in vitro characterization of novel fluorinated derivatives of the translocator protein 18 kDa ligand CfO-DPA-714” (Eur J Med Chem, 2017)

Assays:
[1] = target: Translocator protein (Rattus norvegicus, UniProt P16257); assay: Displacement of [3H]PK11195 from TSPO in rat heart membranes after 15 mins by scintillation counting method; type: cell membranes, Membrane
[2] = species: Rattus norvegicus; assay: Displacement of [3H]flunitrazepam from CBR in rat cerebral cortex membranes at 1 uM relative to control; type: cell membranes; settings: Membrane
[3] = n-Octanol-buffer partition coefficient, log D of the compound at pH 7.4 by HPLC method; type: physicochemical
[4] = Intrinsic clearance in human hepatic microsomes assessed per mg protein up to 30 mins in presence of NADPH by UPLC-MS method; type: ADME; settings: liver microsomes, read-out: CLH
Summary of the method: (§1)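 Hepatic microsomes (male CD1 mouse, male Sprague-Dawley rat, or pooled human) at 0.25 mg/mL protein, substrate 0.5 µM, 1 mM NADPH; samples at 0, 5, 10, 20, 30 min, quenched with 1 volume CH3CN, centrifuged, supernatant by UPLC/HRMS. % remaining vs T0 (analyte/internal standard ratio); k from ln(% stability) vs time; InC = k/protein concentration × 1000.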

[5] = Intrinsic clearance in Sprague-Dawley rat hepatic microsomes assessed per mg protein up to 30 mins in presence of NADPH by UPLC-MS method; type: ADME; settings: liver microsomes, read-out: CLH; summary of the method: as §1
[6] = Intrinsic clearance in CD1 mouse hepatic microsomes assessed per mg protein up to 30 mins in presence of NADPH by UPLC-MS method; type: ADME; settings: liver microsomes, read-out: CLH; summary of the method: as §1

Sequence of Translocator protein (P16257 whole entry, looked up): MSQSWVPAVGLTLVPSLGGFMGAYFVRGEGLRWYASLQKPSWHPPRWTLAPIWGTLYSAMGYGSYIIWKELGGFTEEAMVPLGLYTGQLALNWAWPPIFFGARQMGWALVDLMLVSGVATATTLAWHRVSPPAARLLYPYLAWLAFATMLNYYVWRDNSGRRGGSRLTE

Row | Compound | Ki [1] [nM] | inhibition [2] [%] | logD [3] | microsomal CLint [4] [µL/min/mg] | microsomal CLint [5] [µL/min/mg] | microsomal CLint [6] [µL/min/mg]
1 | Cc1cc(C)n2nc(-c3ccc(CCCF)cc3)c(CC(=O)N(C)Cc3ccccn3)c2n1 | 1.2 | 0 | 3.16 | 270 | 610 | 947
2 | Cc1cc(C)n2nc(-c3ccc(CCCF)cc3)c(CC(=O)N3CCCCC3)c2n1 | 2.2 | 0 | 3.56 | 424 | > 1000 | 931
3 | Cc1cc(C)n2nc(-c3ccc(CCCF)cc3)c(CC(=O)N3CCOCC3)c2n1 | 27 | 0 | 2.56 |  |  | 
4 | Cc1cc(C)n2nc(-c3ccc(CCCF)cc3)c(CC(=O)N(C)Cc3ccccc3)c2n1 | 0.3 | 0 | 3.98 | > 1000 | > 1000 | > 1000
5 | CCN(CC)C(=O)Cc1c(-c2ccc(OCCF)cc2)nn2c(C)cc(C)nc12 [DPA-714] |  | 0 |  | 68 | > 1000 | 408
6 | Cc1cc(C)n2nc(-c3ccc(CCCF)cc3)c(CC(=O)N3CCNCC3)c2n1 | 260 | 0 | 0.87 |  |  | 
7 | Cc1cc(C)n2nc(-c3ccc(CCCF)cc3)c(CC(=O)N3CCCC3)c2n1 | 26 | 0 | 3.04 |  |  | 
8 | Cc1cc(C)n2nc(-c3ccc(CCCF)cc3)c(CC(=O)N(C)CCc3ccccc3)c2n1 | 1.1 | 0 | 4.08 | > 1000 | > 1000 | > 1000

Next, values leading:

Row | Ki [1] [nM] | inhibition [2] [%] | logD [3] | microsomal CLint [4] [µL/min/mg] | microsomal CLint [5] [µL/min/mg] | microsomal CLint [6] [µL/min/mg] | Compound
9 | 17 | 0 | 2.69 |  |  |  | Cc1cc(C)n2nc(-c3ccc(CCCF)cc3)c(CC(=O)NC3CC3)c2n1
10 | 15 | 2 | 2.68 |  |  |  | Cc1cc(C)n2nc(-c3ccc(CCCF)cc3)c(CC(=O)N(C)C)c2n1
11 | 32 | 0 | 2.73 |  |  |  | Cc1cc(C)n2nc(-c3ccc(CCCF)cc3)c(CC(=O)N3CCC3)c2n1
12 | 0.26 | 0 | 4.39 | > 1000 | > 1000 | > 1000 | CCCN(CCC)C(=O)Cc1c(-c2ccc(CCCF)cc2)nn2c(C)cc(C)nc12
13 |  | 0 | 3.51 | 241 | > 1000 | 865 | CCN(CC)C(=O)Cc1c(-c2ccc(CCCF)cc2)nn2c(C)cc(C)nc12
14 | 0.25 | 0 | 3.65 | 321 | > 1000 | 781 | CCCN(C)C(=O)Cc1c(-c2ccc(CCCF)cc2)nn2c(C)cc(C)nc12
15 | 2.8 | 0 | 2.61 | 862 | > 1000 | > 1000 | Cc1cc(C)n2nc(-c3ccc(CCCF)cc3)c(CC(=O)N(C)Cc3cccnc3)c2n1
